Assay results: ChEMBL document CHEMBL4428122, “Design, synthesis, and biological characterization of novel PEG-linked dimeric modulators for CXCR4” (Bioorg Med Chem, 2016)
Activity calls are given as the source filed them. The calls are words filed in the database; no cut-off is given here. Non-standard residues stand in square brackets, D forms with d. Residues, ends and D or L forms follow the SMILES beside them.

What was measured:
[1] = molecular target: T1, C-X-C chemokine receptor type 4 (Homo sapiens, UniProt P61073); assay: Agonist activity at CXCR4 in human SupT1 cells assessed as increase in Ca2+ influx by fura-2/AM dye-based fluorescence analysis; assay type: functional, cell-based
Procedure, shortened: (§1)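 They were loaded at 10^7 cells/mL with 2 μM fura-2/AM and 5 μM probenecid for 30 min, then resuspended at 2 × 10^6 cells/mL. After a 2 min baseline, peptide was added. Ex 340/380 nm, em 510 nm.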

[2] = molecular target: T1, C-X-C chemokine receptor type 4; assay: Antagonist activity at CXCR4 in human SupT1 cells assessed as inhibition of CXCL12-induced cell migration at 100 nM preincubated for 2 hrs followed by CXCL12 addition measured after 3 hrs by Cell titer-Blue reagent-based transwell assay
Procedure, shortened: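 SUP-T1 cells were washed in RPMI1640 with 0.5% BSA, and 1 × 10^6 cells were incubated with peptide for 2 h. Cells were then seeded in upper transwell chambers (5 μm pores) over a lower chamber with 10 nM SDF-1α, or buffer alone for background. Migration ran 3 h at 37°C. Migrated cells were expressed as % of seeded cells. At least three independent experiments, mean ± S.E.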

[3] = molecular target: T1, C-X-C chemokine receptor type 4; assay: Antagonist activity at CXCR4 in human SupT1 cells assessed as inhibition of CXCL12-induced Ca2+ influx preincubated for 2 to 3 mins prior CXCL12-stimulation by fura-2/AM dye-based fluorescence analysis; assay type: functional, cell-based
Procedure, shortened: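 Fura-2/AM-loaded SUP-T1 cells (2 μM dye, 5 μM probenecid, 30 min; 2 × 10^6 cells/mL in Hepes pH 7.4 saline with Ca2+/Mg2+, glucose, 0.025% BSA) were pre-incubated with peptide for 2–3 min, then stimulated with SDF-1α. Fluorescence was read at ex 340/380 nm, em 510 nm.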

SUP-T1 = assay: Cytotoxicity against human SupT1 cells at 100 nM; assay type: cell-based; conditions: sup-t1, 0.1 µM
[4] = molecular target: T1, C-X-C chemokine receptor type 4; assay: Binding affinity to CXCR4 (unknown origin) expressed in CHO cells measured after 40 mins by 12G5 antibody competition assay; assay type: cell-based
[5] = molecular target: T1, C-X-C chemokine receptor type 4; assay: Agonist activity at CXCR4 in human SupT1 cells assessed as increase Ca2+ influx at 2 uM by fura-2/AM dye-based fluorescence analysis; assay type: functional, cell-based; procedure, shortened: as §1

T1 sequence (P61073 whole entry): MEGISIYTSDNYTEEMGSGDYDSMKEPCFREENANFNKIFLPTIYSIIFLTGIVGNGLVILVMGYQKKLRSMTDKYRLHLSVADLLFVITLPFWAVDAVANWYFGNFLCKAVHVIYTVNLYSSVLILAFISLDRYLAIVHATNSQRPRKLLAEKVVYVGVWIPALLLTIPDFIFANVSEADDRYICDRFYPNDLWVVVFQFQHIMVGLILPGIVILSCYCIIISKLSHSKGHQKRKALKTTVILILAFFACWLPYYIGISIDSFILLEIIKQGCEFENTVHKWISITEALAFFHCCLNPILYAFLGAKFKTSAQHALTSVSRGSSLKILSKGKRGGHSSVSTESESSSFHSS

Row | inhibition [2] | antagonist activity (qualitative) [3] | Molecule | Activity (SUP-T1) | also measured
1 |  |  | CC(C)C[C@@H](N)C(=O)NCC(=O)N[C@H](C)C(=O)N[C@H](CO)C(=O)N[C@H](Cc1c[nH]c2ccccc12)C(=O)N[C@H](Cc1cnc[nH]1)C(=O)N[C@H](CCCNC(=N)N)C(=O)N1CCC[C@@H]1C(=O)N[C@H](CC(=O)O)C(=O)N[C@H](CCCCN)C(=O)NCCOCCOCCOCCC(=O)N[C@@H](CCCCNC(=O)CCOCCOCCOCCNC(=O)[C@H](CC(C)C)NC(=O)[C@H](CO)NC(=O)[C@@H](NC(=O)[C@@H]1CCCN1C(=O)[C@@H](N)CCCCN)C(C)C)C(N)=O |  | Activity [1]: inactive
2 |  |  | CC(C)C[C@@H](N)C(=O)NCC(=O)N[C@H](C)C(=O)N[C@H](CO)C(=O)N[C@H](Cc1c[nH]c2ccccc12)C(=O)N[C@H](Cc1cnc[nH]1)C(=O)N[C@H](CCCNC(=N)N)C(=O)N1CCC[C@@H]1C(=O)N[C@H](CC(=O)O)C(=O)N[C@H](CCCCN)C(=O)NCCOCCOCCOCCC(=O)N[C@@H](CCCCNC(=O)CCOCCOCCOCCOCCOCCNC(=O)[C@H](CO)NC(=O)[C@H](CC(C)C)NC(=O)[C@H](CO)NC(=O)[C@@H](NC(=O)[C@@H]1CCCN1C(=O)[C@@H](N)CCCCN)C(C)C)C(N)=O |  | Activity [1]: inactive
3 |  | Active | CC(C)C[C@@H](N)C(=O)NCC(=O)N[C@H](C)C(=O)N[C@H](CO)C(=O)N[C@H](Cc1c[nH]c2ccccc12)C(=O)N[C@H](Cc1cnc[nH]1)C(=O)N[C@H](CCCNC(=N)N)C(=O)N1CCC[C@@H]1C(=O)N[C@H](CC(=O)O)C(=O)N[C@H](CCCCN)C(=O)NCCOCCOCCOCCOCCOCCC(=O)NCCCC[C@H](NC(=O)CCOCCOCCOCCOCCOCCNC(=O)[C@@H](CCCCN)NC(=O)[C@@H](CC(=O)O)NC(=O)[C@H]1CCCN1C(=O)[C@@H](CCCNC(=N)N)NC(=O)[C@@H](Cc1cnc[nH]1)NC(=O)[C@@H](Cc1c[nH]c2ccccc12)NC(=O)[C@@H](CO)NC(=O)[C@@H](C)NC(=O)CNC(=O)[C@H](N)CC(C)C)C(N)=O | Non-Toxic | 
4 |  |  | CC(C)C[C@@H](N)C(=O)NCC(=O)N[C@H](C)C(=O)N[C@H](CO)C(=O)N[C@H](Cc1c[nH]c2ccccc12)C(=O)N[C@H](Cc1cnc[nH]1)C(=O)N[C@H](CCCNC(=N)N)C(=O)N1CCC[C@@H]1C(=O)N[C@H](CC(=O)O)C(=O)N[C@H](CCCCN)C(=O)N[C@H](CCCCNC(=O)[C@H](CCCNC(=N)N)NC(=O)[C@H](Cc1ccc(O)cc1)NC(=O)[C@H](CO)NC(=O)[C@H](CC(C)C)NC(=O)[C@H](CO)NC(=O)[C@@H](NC(=O)[C@@H]1CCCN1C(=O)[C@@H](N)CCCCN)C(C)C)C(N)=O |  | Activity [1]: Active; IC50 ([4]; read-out: IC50): 502 nM
5 |  |  | CC(C)C[C@@H](N)C(=O)NCC(=O)N[C@H](C)C(=O)N[C@H](CO)C(=O)N[C@H](Cc1c[nH]c2ccccc12)C(=O)N[C@H](Cc1cnc[nH]1)C(=O)N[C@H](CCCNC(=N)N)C(=O)N1CCC[C@@H]1C(=O)N[C@H](CC(=O)O)C(=O)N[C@H](CCCCN)C(=O)NC(=O)[C@@H](CCCCN)NC(=O)[C@@H](CC(=O)O)NC(=O)[C@H]1CCCN1C(=O)[C@@H](CCCNC(=N)N)NC(=O)[C@@H](Cc1cnc[nH]1)NC(=O)[C@@H](Cc1c[nH]c2ccccc12)NC(=O)[C@@H](CO)NC(=O)[C@@H](C)NC(=O)CNC(=O)[C@H](N)CC(C)C |  | IC50 ([4]; read-out: IC50): 462 nM
6 | 67% |  | CC(C)C[C@@H](N)C(=O)NCC(=O)N[C@H](C)C(=O)N[C@H](CO)C(=O)N[C@H](Cc1c[nH]c2ccccc12)C(=O)N[C@H](Cc1cnc[nH]1)C(=O)N[C@H](CCCNC(=N)N)C(=O)N1CCC[C@@H]1C(=O)N[C@H](CC(=O)O)C(=O)N[C@H](CCCCN)C(=O)NCCOCCOCCOCCC(=O)NCCCC[C@H](NC(=O)CCOCCOCCOCCNC(=O)[C@@H](CCCCN)NC(=O)[C@@H](CC(=O)O)NC(=O)[C@H]1CCCN1C(=O)[C@@H](CCCNC(=N)N)NC(=O)[C@@H](Cc1cnc[nH]1)NC(=O)[C@@H](Cc1c[nH]c2ccccc12)NC(=O)[C@@H](CO)NC(=O)[C@@H](C)NC(=O)CNC(=O)[C@H](N)CC(C)C)C(N)=O | Non-Toxic | 
7 | 28% | Active | CC(C)C[C@@H](N)C(=O)NCC(=O)N[C@H](C)C(=O)N[C@H](CO)C(=O)N[C@H](Cc1c[nH]c2ccccc12)C(=O)N[C@H](Cc1cnc[nH]1)C(=O)N[C@H](CCCNC(=N)N)C(=O)N1CCC[C@@H]1C(=O)NCCOCCOCCOCCC(=O)NCCCC[C@H](NC(=O)CCOCCOCCOCCNC(=O)[C@H]1CCCN1C(=O)[C@@H](CCCNC(=N)N)NC(=O)[C@@H](Cc1cnc[nH]1)NC(=O)[C@@H](Cc1c[nH]c2ccccc12)NC(=O)[C@@H](CO)NC(=O)[C@@H](C)NC(=O)CNC(=O)[C@H](N)CC(C)C)C(N)=O | Non-Toxic | 
8 |  |  | CC(C)C[C@@H](N)C(=O)NCC(=O)N[C@H](C)C(=O)N[C@H](CO)C(=O)N[C@H](Cc1c[nH]c2ccccc12)C(=O)N[C@H](Cc1cnc[nH]1)C(=O)N[C@H](CCCNC(=N)N)C(=O)N1CCC[C@@H]1C(=O)N[C@H](CC(=O)O)C(=O)N[C@H](CCCCN)C(=O)NCCOCCOCCOCCC(=O)N[C@@H](CCCCNC(=O)CCOCCOCCOCCNC(=O)[C@H](CCCNC(=N)N)NC(=O)[C@H](Cc1ccc(O)cc1)NC(=O)[C@H](CO)NC(=O)[C@H](CC(C)C)NC(=O)[C@H](CO)NC(=O)[C@@H](NC(=O)[C@@H]1CCCN1C(=O)[C@@H](N)CCCCN)C(C)C)C(N)=O |  | Activity [5]: Active
9 |  |  | CC(C)C[C@@H](N)C(=O)NCC(=O)N[C@H](C)C(=O)N[C@H](CO)C(=O)N[C@H](Cc1c[nH]c2ccccc12)C(=O)N[C@H](Cc1cnc[nH]1)C(=O)N[C@H](CCCNC(=N)N)C(=O)N1CCC[C@@H]1C(=O)N[C@H](CC(=O)O)C(=O)N[C@H](CCCCN)C(=O)NCCOCCOCCOCCOCCOCCC(=O)N[C@@H](CCCCNC(=O)CCOCCOCCOCCOCCOCCNC(=O)[C@H](CCCNC(=N)N)NC(=O)[C@H](Cc1ccc(O)cc1)NC(=O)[C@H](CO)NC(=O)[C@H](CC(C)C)NC(=O)[C@H](CO)NC(=O)[C@@H](NC(=O)[C@@H]1CCCN1C(=O)[C@@H](N)CCCCN)C(C)C)C(N)=O |  | Activity [1]: inactive
10 | 48% | Active | CC(C)C[C@@H](N)C(=O)NCC(=O)N[C@H](C)C(=O)N[C@H](CO)C(=O)N[C@H](Cc1c[nH]c2ccccc12)C(=O)N[C@H](Cc1cnc[nH]1)C(=O)N[C@H](CCCNC(=N)N)C(=O)N1CCC[C@@H]1C(=O)N[C@H](CC(=O)O)C(=O)N[C@H](CCCCN)C(=O)NCCOCCOCCOCCOCCOCCOCCOCCC(=O)NCCCC[C@H](NC(=O)CCOCCOCCOCCOCCOCCOCCOCCNC(=O)[C@@H](CCCCN)NC(=O)[C@@H](CC(=O)O)NC(=O)[C@H]1CCCN1C(=O)[C@@H](CCCNC(=N)N)NC(=O)[C@@H](Cc1cnc[nH]1)NC(=O)[C@@H](Cc1c[nH]c2ccccc12)NC(=O)[C@@H](CO)NC(=O)[C@@H](C)NC(=O)CNC(=O)[C@H](N)CC(C)C)C(N)=O | Non-Toxic | 
11 |  |  | H-KPVSLSYR-OH |  | IC50 ([4]; cho): Not Active
12 | 34% |  | CC(C)C[C@@H](N)C(=O)NCC(=O)N[C@H](C)C(=O)N[C@H](CO)C(=O)N[C@H](Cc1c[nH]c2ccccc12)C(=O)N[C@H](Cc1cnc[nH]1)C(=O)N[C@H](CCCNC(=N)N)C(=O)N1CCC[C@@H]1C(=O)NCCOCCOCCOCCOCCOCCC(=O)NCCCC[C@H](NC(=O)CCOCCOCCOCCOCCOCCNC(=O)[C@H]1CCCN1C(=O)[C@@H](CCCNC(=N)N)NC(=O)[C@@H](Cc1cnc[nH]1)NC(=O)[C@@H](Cc1c[nH]c2ccccc12)NC(=O)[C@@H](CO)NC(=O)[C@@H](C)NC(=O)CNC(=O)[C@H](N)CC(C)C)C(N)=O | Non-Toxic | 
13 |  |  | CC(C)C[C@@H](N)C(=O)NCC(=O)N[C@H](C)C(=O)N[C@H](CO)C(=O)N[C@H](Cc1c[nH]c2ccccc12)C(=O)N[C@H](Cc1cnc[nH]1)C(=O)N[C@H](CCCNC(=N)N)C(=O)N1CCC[C@@H]1C(=O)N[C@H](CC(=O)O)C(=O)N[C@H](CCCCN)C(=O)O (H-[dL]G[dA][dS][dW][dH][dR][dP][dD][dK]-OH) |  | IC50 ([4]; read-out: IC50): 2000 nM

Row | Molecule | inhibition [2] | antagonist activity (qualitative) [3] | Activity (SUP-T1) | also measured
14 | CC(C)C[C@@H](N)C(=O)NCC(=O)N[C@H](C)C(=O)N[C@H](CO)C(=O)N[C@H](Cc1c[nH]c2ccccc12)C(=O)N[C@H](Cc1cnc[nH]1)C(=O)N[C@H](CCCNC(=N)N)C(=O)N1CCC[C@@H]1C(=O)N[C@H](C)C(=O)N[C@H](CCCCN)C(=O)NCCOCCOCCOCCC(=O)NCCCC[C@H](NC(=O)CCOCCOCCOCCNC(=O)[C@@H](CCCCN)NC(=O)[C@@H](C)NC(=O)[C@H]1CCCN1C(=O)[C@@H](CCCNC(=N)N)NC(=O)[C@@H](Cc1cnc[nH]1)NC(=O)[C@@H](Cc1c[nH]c2ccccc12)NC(=O)[C@@H](CO)NC(=O)[C@@H](C)NC(=O)CNC(=O)[C@H](N)CC(C)C)C(N)=O | 21% | Active | Non-Toxic | 
15 | CC(C)C[C@@H](N)C(=O)NCC(=O)N[C@H](C)C(=O)N[C@H](CO)C(=O)N[C@H](Cc1c[nH]c2ccccc12)C(=O)N[C@H](Cc1cnc[nH]1)C(=O)N[C@H](CCCNC(=N)N)C(=O)N[C@H](C)C(=O)N[C@H](CC(=O)O)C(=O)N[C@H](CCCCN)C(=O)NCCOCCOCCOCCC(=O)NCCCC[C@H](NC(=O)CCOCCOCCOCCNC(=O)[C@@H](CCCCN)NC(=O)[C@@H](CC(=O)O)NC(=O)[C@@H](C)NC(=O)[C@@H](CCCNC(=N)N)NC(=O)[C@@H](Cc1cnc[nH]1)NC(=O)[C@@H](Cc1c[nH]c2ccccc12)NC(=O)[C@@H](CO)NC(=O)[C@@H](C)NC(=O)CNC(=O)[C@H](N)CC(C)C)C(N)=O | 23% | Active | Non-Toxic | 
